Most compounds without a hit are left out; they make up all but 1.7% or so of the library.
SKKanGAS inh: S. pyogenes SKKanGAS growth inhibitors in kanamycin, primary screen, streptokinase expression inhibitor project, SKKanGAS strain, BacTiter-Glo luminescence. 300,000 tested, 1.3% active. 6 h. inhibition, % at 7.5 µM. AID 1662, 2009;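 active means mean replicate score, as percent of positive control median, at least 50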;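 further: strain carries kanamycin resistance gene driven by streptokinase promoter and grows in 40 µg/ml kanamycin; loss of luminescence reflects streptokinase promoter inhibition or plain growth inhibition; 0% = median of DMSO wells and 100% = positive control at its reference dose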
PfHsp90 set2: growth inhibition of PfHsp90-expressing yeast, primary screen, antimalarial PfHsp90 inhibitor project, S. cerevisiae, BacTiter-Glo luminescence, single point, set 2. AID 504621, 2011. inhibition, % at 9.4 µM. 310,000 tested, 0.32% active. BacTiter-Glo ATP, 48 h; yeast lacking PDR1 and PDR3 efflux regulators;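 active means every replicate shows inhibition above about 80%, whatever the replicate mean, limit read from the data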;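 further: 0% = DMSO neutral controls and 100% = 20 µM radicicol positive controls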
PglD inh: C. jejuni PglD acetyltransferase inhibitors, primary screen, biochemical, DTNB colorimetric, single point | inhibition, % at 12.5 µM | 360,000 tested, 0.098% active | purified PglD enzyme, DTNB colorimetric CoA detection | UDP-N-acetylbacillosamine N-acetyltransferase PglD (Campylobacter jejuni); in the data active means inhibition above about 16%, passing the limit was not always enough
CSC inhib: cancer stem cell viability inhibitors, primary screen, luminescence. cancer stem cell-like cells viability. inhibition, % at 7.5 µM. 300,000 tested, 1.1% active. AID 2717, 2010; in the data active means inhibition above about 75%; tested in HMLE shEcad cells
FN deposition inh: inhibitors of fibronectin matrix deposition, primary screen, AH1F cells, Alexa488-fibronectin fluorescence, plate reader; AH1F fibroblasts, overnight; inhibition, % at 12.6 µM; 350,000 tested, 0.086% active; AID 743247, 2014;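 active means mean inhibition across replicates of 30% or more, regardless of how many single replicates reach that level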;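 further: positive control wells lacked labelled fibronectin entirely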
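Assay system: AH1F fibroblast monolayer, labelled fibronectin deposition. Amount: 10000 cells per well. Also added: labelled fibronectin 24 nM. Compound: single-point pinned compound. Incubation: cell attachment 1 h, compound and FN exposure overnight. Detection: fluorescence after three HBSS washes, excitation 485 nm, emission 525 nm. Read-out: inhibition of fibronectin deposition signal.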
Rtt109 HAT inh: inhibitors of C. albicans Rtt109/Vps75 HAT, primary screen, biochemical, ThioGlo CoA-SH fluorescence, plate reader; Histone acetyltransferase RTT109 (Candida albicans (strain SC5314 / ATCC MYA-2876)), …; purified Rtt109/Vps75, 4 h; inhibition, % at 34.9 µM; 330,000 tested, 0.16% active; AID 540336, 2011;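 active means inhibition of at least 50% in every replicate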
Target sequence (Q5AAJ8 whole entry, looked up): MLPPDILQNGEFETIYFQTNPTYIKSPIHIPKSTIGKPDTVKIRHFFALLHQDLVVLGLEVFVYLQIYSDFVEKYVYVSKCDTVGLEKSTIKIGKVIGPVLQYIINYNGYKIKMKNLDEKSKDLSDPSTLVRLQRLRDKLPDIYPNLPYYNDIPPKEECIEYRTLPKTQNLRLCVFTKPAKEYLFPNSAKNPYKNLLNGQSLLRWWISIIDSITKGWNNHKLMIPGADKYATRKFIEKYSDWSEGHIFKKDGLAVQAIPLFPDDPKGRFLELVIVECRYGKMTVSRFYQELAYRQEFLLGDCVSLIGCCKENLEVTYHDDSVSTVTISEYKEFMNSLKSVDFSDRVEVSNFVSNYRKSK
* hit, by the source's call; / = not tested or not shown.

SMILES | SKKanGAS inh | PfHsp90 set2 | PglD inh | CSC inhib | FN deposition inh | Rtt109 HAT inh
NCCc1ccc(OCc2ccccc2)c(OCc2ccccc2)c1 | / | 22 | 3 | 106* | -2 | 26
O=c1[nH]c(=O)n(CCC2=CCCCC2)c(O)c1/C=N/Nc1ccccc1 | -10 | -4 | / | 97* | 25 | 3
O=C(N/N=C/c1c(O)n(C2CCCCC2)c(=S)[nH]c1=O)c1ccccc1 | 80* | 13 | 2 | 8 | 5 | 5
CCCCCc1nc2c(c(=O)c3ccccc3n2C)c(=O)n1C1CCCCCC1 | 94* | 0 | / | 149* | -7 | 1
O=c1c2ccccc2nc(/C=C/c2ccc(O)cc2)n1-c1ccccc1O | 35 | 7 | -1 | 34 | 1 | -1
O=C(N/N=C/c1c(O)n(Cc2ccco2)c(=O)[nH]c1=O)c1ccccc1O | 68* | 38 | 2 | 7 | 5 | 12
O=C(N/N=C/c1c(O)n(CCc2ccccc2)c(=O)[nH]c1=O)c1ccccc1 | 55* | / | 2 | 3 | -8 | /
CC(C)(C)C(=O)OC[N+](C)(C)CCOC(=O)C(O)(c1ccccc1)C1CCCC1 (centres undefined) | -2 | -16 | / | -4 | -4 | -1
COC(=O)[C@H]1[C@H](CO)[C@H]2Cn3c(ccc(-c4cncnc4)c3=O)[C@@H]1N2S(=O)(=O)c1ccccc1C | / | / | 0 | / | / | /
O=C(Cc1ccccn1)N1CCCCN2[C@H](C1)[C@H](c1ccc(Br)cc1)[C@@H]2CO | / | / | 8 | / | / | /
CC(C)NC(=O)N1C[C@@H]2N[C@H](C1)C2c1ccc(Br)cc1 (some centres undefined) | / | / | / | / | -10 | /
O=C1NC(=O)C(=Cc2cc3c(cc2[N+](=O)[O-])OCO3)C(=O)N1 | -2 | -2 | -3 | -6 | -2 | 74*
Clc1ccc(Cn2ccnc2)cn1 | -4 | / | -4 | 0 | 1 | -6
O=C(C1CC1)N1C[C@@H]2N[C@H](C1)[C@@H]2c1ccc(-c2ccncc2)cc1 | / | / | / | / | 11 | /
O=C(Cc1ccccn1)N1CCCCN2[C@H](CO)[C@H](c3ccc(-c4ccccc4F)cc3)[C@H]2C1 | / | / | -2 | / | / | /
CC(C)(C)c1cc(C=C(C#N)C#N)cc(C(C)(C)C)c1O | / | -2 | 4 | 81* | 15 | 3
C/C=C(\C)C(=O)OC1C(C)=C2C(C1OC(=O)CCCCC)C(C)(OC(C)=O)CC(OC(=O)CCC)C1(O)C2OC(=O)C1(C)O (centres undefined) | 31 | / | / | 101* | / | /
O=C(Cc1cccnc1)N1CCCCN2[C@@H](CO)[C@H](c3ccc(/C=C/c4ccccc4)cc3)[C@@H]2C1 | / | / | 1 | / | / | /
O=C1NC(=O)C(=Cc2ccccc2[N+](=O)[O-])C(=O)N1 | / | -12 | / | / | -2 | -6
Nc1ccc(CCN2CCN(c3cccc(C(F)(F)F)c3)CC2)cc1 | 0 | 15 | -4 | 95* | 0 | -8
O=C1NC(=O)N(Cc2ccc(F)cc2)C(=O)/C1=C\C=C\c1ccco1 | -6 | 21 | -2 | 13 | -2 | -2
CCCC#Cc1ccc([C@H]2[C@H]3CN(C(=O)Cc4ccccn4)CCCCN3[C@H]2CO)cc1 | / | / | 1 | / | / | /
CN1[C@@H]2CN(S(C)(=O)=O)C[C@H]1C2c1ccccc1 (some centres undefined) | / | / | / | / | -13 | /
CN(C)C(=O)[C@@H]1[C@@H](CO)[C@@H]2Cn3c(cccc3=O)[C@H]1N2CC1CC1 | / | / | -4 | / | / | /
COc1ccc(CCNC2CCCCC2)cc1 | 6 | 2 | / | -5 | -1 | 7
COC(=O)C[C@]1(C(=O)OC)CN(C#N)N(c2ccc(Cl)cc2)C12c1ccccc1-c1ccccc12 | -28 | -10 | -3 | 0 | 41* | -7
Clc1ccc(CCC(Cn2ccnc2)Sc2c(Cl)cccc2Cl)cc1 (centres undefined) | / | 88* | 0 | 86* | / | 9
O=c1[nH]c(=O)n(Cc2ccc(F)cc2)c(O)c1/C=N/Nc1ccccc1 | 11 | -19 | / | 79* | 3 | 10
CC(C)c1ccc(-n2c(O)c(/C=N/NC(=O)c3ccncc3)c(=O)[nH]c2=O)cc1 | 1 | 2 | / | 0 | 0 | 6
CCCC(CCC)C(=O)OC[N+](C)(C)CCOC(=O)C(O)(c1ccccc1)C1CCCC1 (centres undefined) | 6 | -12 | 1 | -12 | -31 | 57*
